Measurements taken from ChEMBL document CHEMBL1926565, “Synthesis, antiproliferative activities and telomerase inhibition evaluation of novel asymmetrical 1,2-disubstituted amidoanthraquinone derivatives” (Eur J Med Chem, 2012).
The source made the active and inactive calls. No cut-off for these calls is given here.

Columns and labels:
OVCAR-5 = test: Cytotoxicity against human OVCAR5 cells assessed as cellular growth at 10 uM; assay type: functional
Outline: (§1)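 Single-dose screen run by the NCI across its 60-human-tumour-cell-line panel; growth recorded for each cell line.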

PC-3 = test: Cytotoxicity against human PC3 cells assessed as cellular growth at 10 uM; assay type: functional; outline: as §1
SK-MEL-28 = test: Cytotoxicity against human SK-MEL-28 cells assessed as cellular growth at 10 uM; assay type: functional; outline: as §1
SNB-75 = test: Cytotoxicity against human SNB75 cells assessed as cellular growth at 10 uM; assay type: functional
HL-60(TB) = test: Cytotoxicity against human HL-60(TB) cells assessed as cellular growth at 10 uM; assay type: functional; outline: as §1
SR = test: Cytotoxicity against human SR cells assessed as cellular growth at 10 uM; assay type: functional
SK-MEL-2 = test: Cytotoxicity against human SK-MEL-2 cells assessed as cellular growth at 10 uM; assay type: functional; outline: as §1
OVCAR-3 = test: Cytotoxicity against human OVCAR3 cells assessed as cellular growth at 10 uM; assay type: functional; outline: as §1
COLO 205 = test: Cytotoxicity against human COLO205 cells assessed as cellular growth at 10 uM; assay type: functional; outline: as §1
NCI-H226 = test: Cytotoxicity against human NCI-H226 cells assessed as cellular growth at 10 uM; assay type: functional; outline: as §1
SW-620 = test: Cytotoxicity against human SW620 cells assessed as cellular growth at 10 uM; assay type: functional
A498 = test: Cytotoxicity against human A498 cells assessed as cellular growth at 10 uM; assay type: functional; outline: as §1
MOLT-4 = test: Cytotoxicity against human MOLT4 cells assessed as cellular growth at 10 uM; assay type: functional; outline: as §1
MDA-MB-231 = test: Cytotoxicity against human MDA-MB-231 cells assessed as cellular growth at 10 uM; assay type: functional; outline: as §1
[1] = biological target: Telomerase reverse transcriptase (Homo sapiens) (UniProt O14746); test: Residual activity of human TERT in H1299 cells at 1 uM after 24 hrs by SEAP reporter gene assay
Sequence of Telomerase reverse transcriptase (Homo sapiens) (O14746 whole entry): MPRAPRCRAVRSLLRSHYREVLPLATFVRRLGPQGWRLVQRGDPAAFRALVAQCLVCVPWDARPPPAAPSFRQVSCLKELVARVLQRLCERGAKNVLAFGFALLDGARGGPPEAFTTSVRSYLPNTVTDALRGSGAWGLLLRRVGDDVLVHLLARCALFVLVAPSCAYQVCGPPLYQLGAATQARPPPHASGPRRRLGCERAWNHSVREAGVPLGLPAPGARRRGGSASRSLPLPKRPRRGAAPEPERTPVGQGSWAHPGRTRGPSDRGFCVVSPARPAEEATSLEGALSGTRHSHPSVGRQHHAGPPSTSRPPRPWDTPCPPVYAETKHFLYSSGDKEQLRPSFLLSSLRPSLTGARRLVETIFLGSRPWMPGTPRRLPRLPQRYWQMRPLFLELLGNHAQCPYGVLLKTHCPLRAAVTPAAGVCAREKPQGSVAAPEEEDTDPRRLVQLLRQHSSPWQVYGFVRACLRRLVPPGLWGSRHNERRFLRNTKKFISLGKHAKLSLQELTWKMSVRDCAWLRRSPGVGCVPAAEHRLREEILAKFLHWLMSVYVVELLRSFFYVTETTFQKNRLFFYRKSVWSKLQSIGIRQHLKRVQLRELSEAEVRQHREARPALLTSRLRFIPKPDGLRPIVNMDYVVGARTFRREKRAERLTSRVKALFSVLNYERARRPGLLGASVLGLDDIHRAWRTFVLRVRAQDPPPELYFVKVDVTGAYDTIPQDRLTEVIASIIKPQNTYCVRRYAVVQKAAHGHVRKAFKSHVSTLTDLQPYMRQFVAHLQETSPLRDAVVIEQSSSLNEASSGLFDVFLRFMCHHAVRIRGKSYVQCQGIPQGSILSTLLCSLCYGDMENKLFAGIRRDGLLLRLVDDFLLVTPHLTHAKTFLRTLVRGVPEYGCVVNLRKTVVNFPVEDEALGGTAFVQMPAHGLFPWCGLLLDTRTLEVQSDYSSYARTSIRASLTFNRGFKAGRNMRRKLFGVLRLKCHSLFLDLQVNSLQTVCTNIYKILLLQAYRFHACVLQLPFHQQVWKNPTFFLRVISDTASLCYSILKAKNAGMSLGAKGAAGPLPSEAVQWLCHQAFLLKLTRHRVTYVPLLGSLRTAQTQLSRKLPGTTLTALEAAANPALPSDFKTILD

A549 = test: Cytotoxicity against human A549 cells assessed as cellular growth at 10 uM; assay type: functional; outline: as §1
HOP-62 = test: Cytotoxicity against human HOP62 cells assessed as cellular growth at 10 uM; assay type: functional; outline: as §1
SK-OV-3 = test: Cytotoxicity against human SKOV3 cells assessed as cellular growth at 10 uM; assay type: functional
RXF 393 = test: Cytotoxicity against human RXF393 cells assessed as cellular growth at 10 uM; assay type: functional; outline: as §1
CCRF-CEM = test: Cytotoxicity against human CCRF-CEM cells assessed as cellular growth at 10 uM; assay type: functional; outline: as §1
ACHN = test: Cytotoxicity against human ACHN cells assessed as cellular growth at 10 uM; assay type: functional; outline: as §1
IGROV-1 = test: Cytotoxicity against human IGROV1 cells assessed as cellular growth at 10 uM; assay type: functional; outline: as §1
HCC 2998 = test: Cytotoxicity against human HCC2998 cells assessed as cellular growth at 10 uM; assay type: functional; outline: as §1
UACC-62 = test: Cytotoxicity against human UACC62 cells assessed as cellular growth at 10 uM; assay type: functional
TK-10 = test: Cytotoxicity against human TK10 cells assessed as cellular growth at 10 uM; assay type: functional
NCI-H322M = test: Cytotoxicity against human NCI-H322M cells assessed as cellular growth at 10 uM; assay type: functional; outline: as §1
EKVX = test: Cytotoxicity against human EKVX cells assessed as cellular growth at 10 uM; assay type: functional; outline: as §1
MCF7 = test: Cytotoxicity against human MCF7 cells assessed as cellular growth at 10 uM; assay type: functional; outline: as §1
SNB-19 = test: Cytotoxicity against human SNB19 cells assessed as cellular growth at 10 uM; assay type: functional
NCI-H522 = test: Cytotoxicity against human NCI-H522 cells assessed as cellular growth at 10 uM; assay type: functional; outline: as §1
[2] = biological target: Telomerase reverse transcriptase (Homo sapiens) (UniProt O14746); test: Inhibition of telomerase activity in human H1299 cell free extract at 10 uM by modified TRAP assay
Outline: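 TRAP assay using total cell lysate from H1299 lung cancer cells as the telomerase source, with protein measured against BSA standards. Compounds tested at 10 µM. Controls were lysate without inhibitor (positive) and RNase A-treated extract without inhibitor (negative).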

LOX IMVI = test: Cytotoxicity against human LOXIMVI cells assessed as cellular growth at 10 uM; assay type: functional; outline: as §1
[3] = Cytotoxicity against human Hs 578T cells assessed as cellular growth at 10 uM; assay type: functional; outline: as §1
KM12 = test: Cytotoxicity against human KM12 cells assessed as cellular growth at 10 uM; assay type: functional; outline: as §1
M14 = test: Cytotoxicity against human M14 cells assessed as cellular growth at 10 uM; assay type: functional; outline: as §1
OVCAR-4 = test: Cytotoxicity against human OVCAR4 cells assessed as cellular growth at 10 uM; assay type: functional; outline: as §1
SF-295 = test: Cytotoxicity against human SF295 cells assessed as cellular growth at 10 uM; assay type: functional; outline: as §1
MDA-MB-468 = test: Cytotoxicity against human MDA-MB-468 cells assessed as cellular growth at 10 uM; assay type: functional; outline: as §1
NCI/ADR-RES = test: Cytotoxicity against human NCI/ADR-RES cells assessed as cellular growth at 10 uM; assay type: functional; outline: as §1
SK-MEL-5 = test: Cytotoxicity against human SK-MEL-5 cells assessed as cellular growth at 10 uM; assay type: functional
UACC-257 = test: Cytotoxicity against human UACC257 cells assessed as cellular growth at 10 uM; assay type: functional
[4] = biological target: Telomerase reverse transcriptase (Homo sapiens) (UniProt O14746); test: Residual activity of human TERT in H1299 cells at 100 uM after 24 hrs by SEAP reporter gene assay
[5] = Growth of human H1299 cells at 1 uM after 48 hrs by MTT assay; conditions: NCI-H1299, 48 h
BT-549 = test: Cytotoxicity against human BT549 cells assessed as cellular growth at 10 uM; assay type: functional; outline: as §1
NCI-H23 = test: Cytotoxicity against human NCI-H23 cells assessed as cellular growth at 10 uM; assay type: functional; outline: as §1
HOP-92 = test: Cytotoxicity against human HOP92 cells assessed as cellular growth at 10 uM; assay type: functional; outline: as §1
SF-539 = test: Cytotoxicity against human SF539 cells assessed as cellular growth at 10 uM; assay type: functional; outline: as §1
CAKI-1 = test: Cytotoxicity against human Caki1 cells assessed as cellular growth at 10 uM; assay type: functional; outline: as §1
K562 = test: Cytotoxicity against human K562 cells assessed as cellular growth at 10 uM; assay type: functional; outline: as §1
[6] = Growth of human H1299 cells at 10 uM after 48 hrs by MTT assay; conditions: NCI-H1299, 48 h
[7] = biological target: Telomerase reverse transcriptase (Homo sapiens) (UniProt O14746); test: Residual activity of human TERT in H1299 cells at 10 uM after 24 hrs by SEAP reporter gene assay
786-0 = test: Cytotoxicity against human 786-0 cells assessed as cellular growth at 10 uM; assay type: functional; outline: as §1

Cc1ccc(C(=O)Nc2c(NC(=O)CN3CCN(C)CC3)ccc3c2C(=O)c2ccccc2C3=O)cc1
Activity (OVCAR-5): 106.66%
Activity (PC-3): 84.75%
Activity (SK-MEL-28): -57.56%
Activity (SNB-75): 82.17%
Activity (HL-60(TB)): -8.54%
Activity (SR): -43.7%
Activity (SK-MEL-2): 123.64%
Activity (OVCAR-3): -6.15%
Activity (COLO 205): 2.29%
Activity (NCI-H226): 93.87%
Activity (SW-620): 39.17%
Activity (A498): 67.36%
Activity (MOLT-4): 26.04%
Activity (MDA-MB-231): 37%
residual activity [1]: 78%
Activity (A549): 83.89%
Activity (HOP-62): 75.21%
Activity (SK-OV-3): 108.91%
Activity (RXF 393): 68.84%
Activity (CCRF-CEM): 61.06%
Activity (ACHN): 49.87%
Activity (IGROV-1): 112.2%
Activity (HCC 2998): 28.97%
Activity (UACC-62): -20.65%
Activity (TK-10): 101.93%
Activity (NCI-H322M): 72.6%
Activity (EKVX): 78.07%
Activity (MCF7): 31.79%
Activity (SNB-19): 68.75%
Activity (NCI-H522): 88.21%
inhibition [2]: inactive
Activity (LOX IMVI): 1.24%
Activity [3]: 87.29%
Activity (KM12): 44.05%
Activity (M14): -60.04%
Activity (OVCAR-4): 57.11%
Activity (SF-295): 89.86%
Activity (MDA-MB-468): 7.43%
Activity (NCI/ADR-RES): 66.74%
Activity (SK-MEL-5): 41.3%
Activity (UACC-257): -50.95%
residual activity [4]: 8%
growth, % of control at 1 µM [5]: 77%
Activity (BT-549): 91.88%
Activity (NCI-H23): 89.52%
Activity (HOP-92): 90.68%
Activity (SF-539): 62.68%
Activity (CAKI-1): 69.76%
Activity (K562): -4.52%
growth, % of control at 10 µM [6]: 13%
residual activity [7]: 29%
Activity (786-0): 11.9%
